# Beta2AR agonist: agonists of human beta-2 adrenergic receptor inducing internalization | P07550 | Am2.2-beta2AR cells, FAP receptor internalization, flow cytometry | response, % (concentration not given with the values) | 340,000 compounds, 0.43% hits;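 active means response above a set limit, near 3 SD of response in nonfluorescent compounds, cut at about 42% in these data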
# MC4R ag barr: agonists of human melanocortin 4 receptor (MC4R) beta-arrestin | P32245 | U2OS MC4R beta-arrestin complementation, luminescence; percent of melanotan II response, DMSO zero | activation, % at 8.9 µM | 360,000 compounds, 0.98% hits | AID 540308;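 active means activation above a per-plate cutoff, the mean activation of sample wells on that plate plus 3 SD, cut at about 8% in these data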
# TAAR1 antag: antagonists of human TAAR1; 360,000 compounds, 1.5% hits; CHO RD-HGA16 TAAR1, Fluo-8 calcium fluorescence, antagonist; Q96RJ0; inhibition, % at 3 µM;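 active means inhibition above a per-plate cutoff, the mean inhibition of test compounds on that plate plus 3 SD, cut at about 49% in these data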
# Target sequence (Q96RJ0 whole entry, looked up): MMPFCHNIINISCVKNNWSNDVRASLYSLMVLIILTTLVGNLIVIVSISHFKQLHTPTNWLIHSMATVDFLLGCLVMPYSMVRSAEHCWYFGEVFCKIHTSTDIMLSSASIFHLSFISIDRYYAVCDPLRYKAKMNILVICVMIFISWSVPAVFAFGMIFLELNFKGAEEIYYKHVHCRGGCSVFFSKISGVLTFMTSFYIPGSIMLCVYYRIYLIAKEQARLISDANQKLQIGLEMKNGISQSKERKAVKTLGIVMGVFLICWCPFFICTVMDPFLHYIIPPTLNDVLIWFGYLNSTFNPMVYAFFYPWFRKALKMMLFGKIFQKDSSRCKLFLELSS
#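 System: RD-HGA16 CHO cells with stable hTAAR1 and Gα16 | Probe or stimulus: EC80 β-phenethylamine stimulus | Dosing: 3 µM, single point | Times: Dye loading 75 min at 37 °C, then 30 min room temperature | Measured by: Fluo-8 calcium-sensitive fluorescence | Read-out basis: % inhibition of agonist calcium response | Replicates: n of 1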
# MC4R antag cAMP: human MC4R antagonism in cAMP assay; AID 540295; P32245; MC4R-expressing cells, MTII-stimulated cAMP, LANCE TR-FRET; inhibition, % at 6.5 µM; 360,000 compounds, 0.48% hits;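 active means inhibition above its plate's cutoff, the mean of tested wells on that plate plus 3 SD, cut at about 29% in these data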
#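 Assay system: U2OS cells stably expressing human melanocortin 4 receptor (MC4R) / Dosing: 6.5 µM / Timing: compound 30 min, challenge 1 h, detection 1 h / Measured by: Eu-cAMP/anti-cAMP TR-FRET, emission 671 nm / Replicates: singlicate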
# HTR2A ag: agonists of mouse serotonin 5-HT2A receptor (HTR2A) | CHO-K1 mHTR2A beta-arrestin complementation, luminescence; percent of 30 µM serotonin response | AID 624169 | P35363 | activation, % at 7.6 µM | 360,000 compounds, 0.66% hits;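 active means activation above a run cutoff, the mean activation of all tested compounds plus 3 SD, cut at about 14% in these data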
# TAAR1 ag: agonists of human TAAR1; Q96RJ0; CHO RD-HGA16 TAAR1, Fluo-8 calcium fluorescence; vehicle wells 0%, saturating PEA agonist 100%; activation, % at 3 µM; 360,000 compounds, 0.99% hits;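 active means activation above the mean activation of all test compounds in the run plus 3 SD, cut at about 38% in these data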
#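 System: CHO-derived RD-HGA16 cells with stable Gα16 and human TAAR1. Times: 17-24 h plating, Fluo-8 75 min 37 °C, 30 min RT. Measured by: calcium-sensitive Fluo-8 signal, excitation 470-495, emission 515-575 nm. Read-out basis: % activation relative to PEA EC100 response. Control set: DMSO and PEA EC100. Repeats: no replicates (n 1).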
# TAAR1 nonsel count: nonselective antagonist in TAAR1 antagonist counter-screen | shares compounds with TAAR1 antag | counterscreen cell line, calcium fluorescence, antagonist mode | inhibition, % at 3 µM | 2,400 compounds, 77% hits; in the data active means inhibition above about 22%;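 further: CHO-Ga16 host cells stimulated with ATP at an EC80 level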
# TAAR1 ant conf: confirmation of human TAAR1 antagonists; shares compounds with TAAR1 antag; 2,400 compounds, 40% hits; inhibition, % at 3 µM; TAAR1-expressing cells, fluorescence antagonist read-out; AID 651785; in the data active means inhibition above about 49%;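 further: CHO-Ga16 host cells challenged with agonist PEA near its EC80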
# Ga16 ag counter: nonselective Ga16 agonist in TAAR1 antagonist counter-screen. shares compounds with TAAR1 antag. Ga16-expressing cells, calcium fluorescence, agonist counterscreen. activation, % at 3 µM. 2,400 compounds, 18% hits. AID 651953; in the data active means activation above about 12%
# TAAR1 ag count: counter-screen for human TAAR1 antagonists: TAAR1 agonists | shares compounds with TAAR1 antag | hTAAR1 cell line, fluorescence activation, agonist mode | activation, % at 3 µM | 2,400 compounds, 2% hits; in the data active means activation above about 37%;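 further: CHO cells stably expressing TAAR1 with calcium dye readout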
# Hits are given with their value; – = inactive; · = not tested or not shown. Most compounds without a hit are left out; they make up all but 4.3% or so of the library.
SMILES,Beta2AR agonist,MC4R ag barr,TAAR1 antag,MC4R antag cAMP,HTR2A ag,TAAR1 ag,TAAR1 nonsel count,TAAR1 ant conf,Ga16 ag counter,TAAR1 ag count
O=C(c1oc2ccccc2c1CSCc1ccccc1)N1CCN(c2ncccn2)CC1,–,–,64.9,–,–,–,29.8,–,–,–
O=C(NCCN1CCN(c2ccccc2)CC1)C1CCN(S(=O)(=O)c2cccs2)CC1,–,–,–,–,–,–,·,·,·,·
O=C(NCCS(=O)(=O)N1CCN(c2ccccc2)CC1)C12CC3CC(CC(C3)C1)C2,·,–,–,–,–,–,·,·,·,·
Cc1nc(SCC(=O)Nc2ccccc2Cl)c2c(C)c(C)sc2n1,–,–,–,–,–,–,·,·,·,·
COc1ccc(-n2cc(-c3ccccc3)c3c(N4CCOCC4)ncnc32)cc1,–,–,69,–,–,–,24,–,–,–
COc1ccc(C2NC(=S)N(Cc3ccc(Cl)cc3)C(C)=C2C(C)=O)cc1 (configuration not stated),·,·,–,·,·,–,·,·,·,·
CCOC(=O)Nc1cc(=O)c([N+](=O)[O-])c(N)[nH]1,·,·,–,·,·,–,·,·,·,·
COc1cccc(Nc2nc3cc(C)ccc3cc2C)c1,·,–,–,–,–,–,·,·,·,·
Cc1[nH]nc(-c2ccc(O)cc2O)c1-c1ccc(Cl)cc1,–,–,–,–,–,–,·,·,·,·
CN(C)S(=O)(=O)n1cc(/C=C(\NC(=O)c2ccccc2Cl)C(=O)NCCN2CCOCC2)c2ccccc21,–,–,73,–,–,–,24,–,–,–
O=C(N=Nc1c(O)[nH]c2ccccc12)c1cccc(S(=O)(=O)Nc2ccccc2Cl)c1,–,–,56,–,–,–,24,–,–,–
CCN(C[C@H]1N[C@@](Cc2ccccc2)(C(=O)OC)[C@H]2C(=O)N(C)C(=O)[C@@H]12)S(=O)(=O)c1ccc(C(F)(F)F)cc1,–,–,74.8,–,–,–,22.7,–,–,–
Cc1c([N+](=O)[O-])cc(C(=O)Nc2ccc(Cc3ccncc3)cc2)cc1[N+](=O)[O-],–,–,88,–,–,–,31,91,–,–
CCN(C(=O)COC(=O)c1ccc(Cl)cc1N)C1CCCCC1,–,–,–,–,–,–,·,·,·,·
C=CCN1C(=O)[C@]2(OCCC=C[C@H]2C)c2cc(OC)ccc21,·,·,–,·,·,–,·,·,·,·
O=C(CCS(=O)(=O)c1cccs1)Nc1ccc(C(=O)NCc2ccc(F)cc2)cc1,–,–,–,–,–,–,·,·,·,·
O=C(Nc1ccc(N2CCN(C(=O)c3ccccc3)CC2)c(Cl)c1)c1ccc(Br)o1,–,–,68.5,–,–,–,35.1,–,–,–
CC(C)(C)c1ccc(C(=O)Nc2cccc([N+](=O)[O-])c2)cc1,–,–,–,–,–,–,·,·,·,·
Cc1ccc2c(c1)-c1c(cnn1CC(=O)N1CCCN(Cc3ccccc3F)C1)CO2,–,–,75,–,–,–,28,52,–,–
COc1ccc(N(C)S(=O)(=O)c2cccc(C(=O)Nc3cccc(C(=O)NC4CC4)c3)c2)cc1,–,–,61,–,–,–,–,–,–,–
COc1cc(-c2cc(C(=O)Nc3cccc(S(=O)(=O)N(C)C)c3)c3ccccc3n2)cc(OC)c1OC,–,–,54,–,–,–,34,49,–,–
COc1ccc(NC(=O)c2ccc(-c3ccccc3)cc2)cc1S(=O)(=O)N1CCOCC1,–,–,86.5,–,–,–,47.4,60.9,14.0,–
O=[N+]([O-])c1cc(-n2cccc2)ccc1N1CCOCC1,–,–,60,–,–,–,28,–,–,–
Cc1ccc2c(c1)c1ncnc(N3CCOCC3)c1n2C,–,–,–,–,–,–,·,·,·,·
CC(C)(Cc1ccc(O)cc1)NC(=O)CC(=O)N/N=C/c1ccc(Cl)cc1,–,–,74,–,–,–,–,80,–,43
